Measurements reported in ChEMBL document CHEMBL4376814, “Novel cyclin-dependent kinase 9 (CDK9) inhibitor with suppression of cancer stemness activity against non-small-cell lung cancer” (Eur J Med Chem, 2019).

Columns and labels:
CCRF-CEM = test: Antiproliferative activity against human CCRF-CEM cells assessed as inhibition of cell viability after 72 hrs by CCK-8 assay; format: functional, cell-based
Outline: (§1)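 Cells kept at 37 °C, 5% CO2 in DMEM or RPMI-1640 with 10% FBS and 1% penicillin/streptomycin, then seeded at 3000 cells/well (adherent) or 10,000 cells/well (suspension). Exposed to a range of concentrations for 72 h. CCK-8 added for 1-4 h before reading A450. […] Three independent experiments.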

[1] = biological target: Serine/threonine-protein kinase 17A (Homo sapiens) (UniProt Q9UEE5); test: Inhibition of recombinant full-length human DRAK1 at 1 uM using KKLNRTLSFAEPG as substrate measured after 40 mins in presence of [gamma33P]ATP by scintillation counting method relative to control
[2] = system: Tyrosine-protein kinase ABL1 (Homo sapiens), P00519 [Y253F]; test: Inhibition of recombinant human Abl Y253F mutant (27 to end residues) at 1 uM using EAIYAAPFAKKK as substrate measured after 40 mins in presence of [gamma33P]ATP by scintillation counting method relative to control
A549 = test: Induction of apoptosis in human A549 cells assessed as late apoptotic cells at 0.5 uM after 48 hrs by AnnexinV-FITC/PI staining-based flow cytometric analysis (reference value: 7.66%); format: functional
[3] = biological target: Ephrin type-A receptor 2 (Homo sapiens) (UniProt P29317); test: Inhibition of recombinant human EphA2 (596 to 900 residues) at 1 uM using poly(Glu, Tyr) 4:1 as substrate measured after 40 mins in presence of [gamma33P]ATP by scintillation counting method relative to control
[4] = biological target: Serine/threonine-protein kinase ULK3 (Homo sapiens) (UniProt Q6PHR2); test: Inhibition of recombinant full-length human ULK3 at 1 uM using casein as substrate measured after 40 mins in presence of [gamma33P]ATP by scintillation counting method relative to control
HepG2 [5] = test: Antiproliferative activity against human HepG2 cells assessed as inhibition of cell viability after 72 hrs by CCK-8 assay; format: functional, cell-based; conditions: HepG2, 72 h; outline: as §1
HepG2 [6] = test: Antiproliferative activity against human HepG2 cells assessed as inhibition of cell viability at 500 nM after 72 hrs by CCK-8 assay relative to control; format: functional; conditions: HepG2, 72 h
Outline: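 Single-concentration viability screen using CCK-8. Cells were seeded at 3000/well and treated for 72 h. A450 read after 1-4 h with reagent. Percent inhibition calculated against untreated control and blank wells as (Ac−As)/(Ac−Ab)×100%.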

[7] = system: Mast/stem cell growth factor receptor Kit (Homo sapiens), P10721 [D816H]; test: Inhibition of recombinant human cKit (544 to end residues) D816H mutant at 1 uM using GGMEDIYFEFMGGKKK as substrate measured after 40 mins in presence of [gamma33P]ATP by scintillation counting method relative to control
Outline: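 Single-point inhibition at 1 µM was measured in the Eurofins KinaseProfiler panel. Values are the mean of two independent experiments.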

[8] = biological target: Serine/threonine-protein kinase MRCK alpha (Homo sapiens) (UniProt Q5VT25); test: Inhibition of recombinant human MRCKalpha (1 to 473 residues) at 1 uM using KKRNRTLTV as substrate measured after 40 mins in presence of [gamma33P]ATP by scintillation counting method relative to control
[9] = biological target: NUAK family SNF1-like kinase 1 (Homo sapiens) (UniProt O60285); test: Inhibition of recombinant human ARK5 (2 to end residues) at 1 uM using KKKVSRSGLYRSPSMPENLNRPR as substrate measured after 40 mins in presence of [gamma33P]ATP by scintillation counting method relative to control
[10] = biological target: Mitogen-activated protein kinase 13 (Homo sapiens) (UniProt O15264); test: Inhibition of recombinant full-length human SAPK4 at 1 uM using myelin basic protein as substrate measured after 40 mins in presence of [gamma33P]ATP by scintillation counting method relative to control
NCI-H1299 [11] = test: Induction of apoptosis in human H1299 cells assessed as viable cells at 0.5 uM after 48 hrs by AnnexinV-FITC/PI staining-based flow cytometric analysis (reference value: 97.1%); format: functional; conditions: NCI-H1299, 48 h, read-out: Activity
NCI-H1299 [12] = test: Induction of apoptosis in human H1299 cells assessed as early apoptotic cells at 0.5 uM after 48 hrs by AnnexinV-FITC/PI staining-based flow cytometric analysis (reference value: 0.248%); format: functional
NCI-H1299 [13] = test: Induction of cell cycle arrest in human H1299 cells assessed as accumulation at G2/M phase after 24 hrs by propidium iodide/RNase staining based flow cytometric analysis; format: functional
Outline: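 A549 and H1299 plated at 5×10^5 cells/mL in 6-well plates, treated after adherence for 24 h. Washed with PBS, fixed overnight in ice-cold 75% ethanol, stained with propidium iodide plus RNase A for 30 min at 37 °C, analysed by flow cytometry for phase distribution. Means ± SD, three independent experiments.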

[14] = biological target: Maternal embryonic leucine zipper kinase (Homo sapiens) (UniProt Q14680); test: Inhibition of recombinant human MELK (1 to 340 residues) at 1 uM using KKLNRTLSFAEPG as substrate measured after 40 mins in presence of [gamma33P]ATP by scintillation counting method relative to control
Homo sapiens = species on record: Homo sapiens; test: Inhibition of recombinant full-length human PI3K p110delta/p85alpha N253S mutant at 1 uM using phosphatidylinositol-4, 5-bisphosphate as substrate measured after 40 mins by fluorescence assay relative to control
NCI-H1299 [15] = test: Induction of apoptosis in human H1299 cells assessed as necrotic cells at 1 uM after 48 hrs by AnnexinV-FITC/PI staining-based flow cytometric analysis (reference value: 0.9%); format: functional
[16] = system: Macrophage colony-stimulating factor 1 receptor (Homo sapiens), P07333 [Y969C]; test: Inhibition of recombinant human Fms (538 to end residues) Y969C mutant at 1 uM using EEEEYEEEEEEYYIIEEEEEEYEEEEEEYYEEEEEEKKKK as substrate measured after 40 mins in presence of [gamma33P]ATP by scintillation counting method relative to control
[17] = biological target: Ephrin type-A receptor 3 (Homo sapiens) (UniProt P29320); test: Inhibition of recombinant human EphA3 (568 to end residues) at 1 uM using poly(Glu, Tyr) 4:1 as substrate measured after 40 mins in presence of [gamma33P]ATP by scintillation counting method relative to control
[18] = biological target: Mitogen-activated protein kinase kinase kinase 3 (Homo sapiens) (UniProt Q99759); test: Inhibition of full-length recombinant human MEKK3 at 1 uM using myelin basic protein as substrate measured after 120 mins in presence of [gamma33P]ATP by scintillation counting method relative to control
Outline: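 Percent inhibition of kinase activity at a single compound concentration, measured by the outsourced Eurofins KinaseProfiler panel. Values are the mean of two independent experiments.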

[19] = system: Fibroblast growth factor receptor 2 (Homo sapiens), P21802 [N549H]; test: Inhibition of recombinant human FGFR2 N549H mutant (456 to 770 residues) at 1 uM using GGEEEEYFELVKKKK as substrate measured after 40 mins in presence of [gamma33P]ATP by scintillation counting method relative to control

Chain of Serine/threonine-protein kinase 17A (Homo sapiens) (Q9UEE5 whole entry): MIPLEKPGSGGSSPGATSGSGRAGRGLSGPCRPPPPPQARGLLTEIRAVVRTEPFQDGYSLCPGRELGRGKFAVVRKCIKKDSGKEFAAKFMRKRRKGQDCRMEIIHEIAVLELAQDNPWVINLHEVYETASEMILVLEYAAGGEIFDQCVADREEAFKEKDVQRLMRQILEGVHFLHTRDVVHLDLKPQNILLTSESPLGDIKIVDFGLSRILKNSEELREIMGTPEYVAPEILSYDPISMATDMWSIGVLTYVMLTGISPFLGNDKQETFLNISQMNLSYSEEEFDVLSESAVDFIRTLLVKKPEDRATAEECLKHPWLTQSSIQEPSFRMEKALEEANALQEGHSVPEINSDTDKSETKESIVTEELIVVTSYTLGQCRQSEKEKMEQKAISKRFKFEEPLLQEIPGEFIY
Chain of Mast/stem cell growth factor receptor Kit (Homo sapiens), P10721 [D816H] (P10721 whole entry D816H): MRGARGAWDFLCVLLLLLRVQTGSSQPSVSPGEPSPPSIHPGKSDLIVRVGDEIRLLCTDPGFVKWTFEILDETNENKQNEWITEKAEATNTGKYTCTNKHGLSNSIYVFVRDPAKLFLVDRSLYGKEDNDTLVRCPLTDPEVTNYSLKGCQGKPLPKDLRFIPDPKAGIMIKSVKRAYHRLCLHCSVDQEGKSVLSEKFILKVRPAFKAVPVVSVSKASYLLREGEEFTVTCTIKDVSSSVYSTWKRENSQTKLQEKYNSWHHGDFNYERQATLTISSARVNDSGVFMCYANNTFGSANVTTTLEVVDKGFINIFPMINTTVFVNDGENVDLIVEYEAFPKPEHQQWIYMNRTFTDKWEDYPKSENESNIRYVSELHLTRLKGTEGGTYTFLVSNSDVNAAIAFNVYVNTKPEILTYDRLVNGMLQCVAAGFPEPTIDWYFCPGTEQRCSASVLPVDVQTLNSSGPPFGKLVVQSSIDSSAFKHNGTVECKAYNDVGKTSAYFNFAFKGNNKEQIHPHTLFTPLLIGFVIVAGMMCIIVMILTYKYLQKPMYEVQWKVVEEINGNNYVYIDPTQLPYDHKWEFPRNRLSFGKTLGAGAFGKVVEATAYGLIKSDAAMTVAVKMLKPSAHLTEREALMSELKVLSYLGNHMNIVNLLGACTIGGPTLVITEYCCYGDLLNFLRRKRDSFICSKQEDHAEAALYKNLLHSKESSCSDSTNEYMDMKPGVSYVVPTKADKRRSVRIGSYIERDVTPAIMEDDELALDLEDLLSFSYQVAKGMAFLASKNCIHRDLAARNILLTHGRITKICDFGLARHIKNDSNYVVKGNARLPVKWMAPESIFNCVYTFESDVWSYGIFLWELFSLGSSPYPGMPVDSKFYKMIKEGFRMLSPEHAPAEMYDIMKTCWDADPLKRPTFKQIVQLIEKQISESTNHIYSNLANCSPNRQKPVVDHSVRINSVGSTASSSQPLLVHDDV
Chain of Ephrin type-A receptor 3 (Homo sapiens) (P29320 whole entry): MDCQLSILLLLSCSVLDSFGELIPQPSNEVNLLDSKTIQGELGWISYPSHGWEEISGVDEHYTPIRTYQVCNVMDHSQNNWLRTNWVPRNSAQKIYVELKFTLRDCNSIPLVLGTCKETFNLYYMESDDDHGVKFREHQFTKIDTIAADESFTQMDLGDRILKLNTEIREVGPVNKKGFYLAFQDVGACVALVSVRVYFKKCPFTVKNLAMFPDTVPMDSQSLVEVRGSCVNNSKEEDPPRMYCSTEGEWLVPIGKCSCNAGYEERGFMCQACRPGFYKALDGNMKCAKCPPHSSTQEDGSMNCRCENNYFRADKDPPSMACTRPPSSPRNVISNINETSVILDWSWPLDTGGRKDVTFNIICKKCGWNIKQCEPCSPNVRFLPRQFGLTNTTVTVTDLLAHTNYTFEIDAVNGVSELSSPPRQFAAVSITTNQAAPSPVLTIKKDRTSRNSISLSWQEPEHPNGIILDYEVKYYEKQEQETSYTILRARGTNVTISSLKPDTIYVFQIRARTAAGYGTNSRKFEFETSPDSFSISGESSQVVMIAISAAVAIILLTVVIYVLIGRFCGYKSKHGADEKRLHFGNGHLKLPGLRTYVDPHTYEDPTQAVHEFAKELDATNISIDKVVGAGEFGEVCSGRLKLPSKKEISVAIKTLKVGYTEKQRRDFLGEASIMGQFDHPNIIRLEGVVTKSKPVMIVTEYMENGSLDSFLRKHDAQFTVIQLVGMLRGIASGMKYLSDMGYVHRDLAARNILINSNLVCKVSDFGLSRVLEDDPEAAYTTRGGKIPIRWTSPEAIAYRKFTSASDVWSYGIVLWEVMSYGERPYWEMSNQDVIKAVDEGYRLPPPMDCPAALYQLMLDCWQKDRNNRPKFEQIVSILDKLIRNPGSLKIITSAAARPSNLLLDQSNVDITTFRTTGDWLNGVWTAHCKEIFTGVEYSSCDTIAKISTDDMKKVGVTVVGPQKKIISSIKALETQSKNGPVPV
Chain of Serine/threonine-protein kinase MRCK alpha (Homo sapiens) (Q5VT25 whole entry, the tested form may be a part): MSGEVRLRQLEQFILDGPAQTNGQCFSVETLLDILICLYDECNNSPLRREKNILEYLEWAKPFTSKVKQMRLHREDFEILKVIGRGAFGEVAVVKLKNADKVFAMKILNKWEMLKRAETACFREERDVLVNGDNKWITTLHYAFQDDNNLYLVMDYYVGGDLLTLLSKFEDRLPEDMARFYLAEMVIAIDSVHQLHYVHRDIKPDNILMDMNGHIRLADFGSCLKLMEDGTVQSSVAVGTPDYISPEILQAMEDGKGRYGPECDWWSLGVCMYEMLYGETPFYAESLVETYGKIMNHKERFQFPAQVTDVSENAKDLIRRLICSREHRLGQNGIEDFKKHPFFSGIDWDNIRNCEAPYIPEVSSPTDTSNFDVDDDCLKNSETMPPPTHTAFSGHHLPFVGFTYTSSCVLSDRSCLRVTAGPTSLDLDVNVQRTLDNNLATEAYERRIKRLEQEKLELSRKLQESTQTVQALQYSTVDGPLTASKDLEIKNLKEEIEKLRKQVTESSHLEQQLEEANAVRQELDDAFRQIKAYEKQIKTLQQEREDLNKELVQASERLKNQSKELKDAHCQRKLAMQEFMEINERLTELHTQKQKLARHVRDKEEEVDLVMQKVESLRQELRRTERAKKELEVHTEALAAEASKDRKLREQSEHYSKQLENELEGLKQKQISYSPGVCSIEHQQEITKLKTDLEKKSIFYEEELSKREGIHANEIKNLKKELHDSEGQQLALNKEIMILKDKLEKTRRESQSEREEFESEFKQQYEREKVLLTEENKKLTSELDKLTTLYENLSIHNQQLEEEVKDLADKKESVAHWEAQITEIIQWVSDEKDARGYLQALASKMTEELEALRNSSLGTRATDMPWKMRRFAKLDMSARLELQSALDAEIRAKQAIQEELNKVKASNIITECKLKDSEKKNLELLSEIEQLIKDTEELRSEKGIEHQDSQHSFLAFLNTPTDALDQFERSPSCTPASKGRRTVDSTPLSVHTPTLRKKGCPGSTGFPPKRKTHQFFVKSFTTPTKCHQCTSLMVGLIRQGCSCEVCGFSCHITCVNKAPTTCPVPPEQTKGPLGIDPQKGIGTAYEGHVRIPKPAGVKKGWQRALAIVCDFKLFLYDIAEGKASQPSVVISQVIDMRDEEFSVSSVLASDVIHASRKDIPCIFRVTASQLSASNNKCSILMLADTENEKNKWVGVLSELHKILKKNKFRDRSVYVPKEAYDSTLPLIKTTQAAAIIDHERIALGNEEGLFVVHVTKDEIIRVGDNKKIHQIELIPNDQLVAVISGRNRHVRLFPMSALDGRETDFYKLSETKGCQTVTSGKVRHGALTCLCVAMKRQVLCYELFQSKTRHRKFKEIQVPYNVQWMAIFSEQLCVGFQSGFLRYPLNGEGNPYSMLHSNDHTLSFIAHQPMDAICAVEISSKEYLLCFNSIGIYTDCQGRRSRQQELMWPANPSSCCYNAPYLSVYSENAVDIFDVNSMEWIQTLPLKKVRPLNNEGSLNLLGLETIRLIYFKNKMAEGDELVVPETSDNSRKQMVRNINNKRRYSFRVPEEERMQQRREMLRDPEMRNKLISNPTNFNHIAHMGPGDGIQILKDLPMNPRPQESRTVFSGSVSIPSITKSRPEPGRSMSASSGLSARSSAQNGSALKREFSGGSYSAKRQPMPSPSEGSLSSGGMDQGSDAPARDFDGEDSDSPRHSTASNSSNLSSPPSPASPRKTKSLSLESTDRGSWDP
Chain of Serine/threonine-protein kinase ULK3 (Homo sapiens) (Q6PHR2 whole entry): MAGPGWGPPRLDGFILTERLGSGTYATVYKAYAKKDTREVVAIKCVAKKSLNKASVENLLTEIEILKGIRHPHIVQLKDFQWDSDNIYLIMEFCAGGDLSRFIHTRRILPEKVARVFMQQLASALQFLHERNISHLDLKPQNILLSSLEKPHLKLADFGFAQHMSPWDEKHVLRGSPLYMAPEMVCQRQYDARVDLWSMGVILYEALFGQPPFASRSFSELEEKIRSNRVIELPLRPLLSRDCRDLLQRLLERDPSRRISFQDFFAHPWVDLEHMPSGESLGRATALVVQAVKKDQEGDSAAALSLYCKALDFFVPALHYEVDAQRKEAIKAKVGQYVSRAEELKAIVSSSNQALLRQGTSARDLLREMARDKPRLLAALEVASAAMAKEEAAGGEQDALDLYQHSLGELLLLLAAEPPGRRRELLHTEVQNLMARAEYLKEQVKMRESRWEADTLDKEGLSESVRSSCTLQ
Chain of Mitogen-activated protein kinase 13 (Homo sapiens) (O15264 whole entry): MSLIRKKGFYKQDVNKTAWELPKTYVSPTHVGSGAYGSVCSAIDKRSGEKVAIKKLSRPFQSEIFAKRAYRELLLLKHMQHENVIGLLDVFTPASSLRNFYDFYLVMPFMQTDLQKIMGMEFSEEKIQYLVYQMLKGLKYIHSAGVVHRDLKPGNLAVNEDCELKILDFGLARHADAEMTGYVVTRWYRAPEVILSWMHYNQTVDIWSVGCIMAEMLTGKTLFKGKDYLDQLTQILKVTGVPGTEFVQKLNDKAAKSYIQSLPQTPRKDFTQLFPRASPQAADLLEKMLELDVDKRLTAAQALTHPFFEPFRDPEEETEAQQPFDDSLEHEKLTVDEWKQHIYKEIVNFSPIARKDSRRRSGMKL

**Q.** Which results are given for `CN(C)C(=O)c1cc2cnc(Nc3ccc(NC(=O)CCCCCCCN=C=S)cc3)nc2n1C1CCCC1`?
**A.** IC50 (CCRF-CEM): > 10 µM; inhibition [1]: 22%; inhibition [2]: 53%; Activity (A549): 13.8%; inhibition [3]: 15%; inhibition [4]: 9%; IC50 (HepG2 [5]): 3.86 µM; inhibition at 0.5 µM (HepG2 [6]): 23%; inhibition [7]: 59%; inhibition [8]: -5%; inhibition [9]: 79%; inhibition [10]: 10%; viability at 0.5 µM (NCI-H1299 [11]): 94.5%; Activity (NCI-H1299 [12]): 0.758%; Activity (NCI-H1299 [13]): Dose-dependent effect; inhibition [14]: 88%; inhibition (Homo sapiens): 2%; Activity (NCI-H1299 [15]): 3.64%; inhibition [16]: 40%; inhibition [17]: 5%; inhibition [18]: 66%; inhibition [19]: 76%
